FXIIa inh = blocks human coagulation factor XIIa protease activity | P00748 | purified FXIIa, Boc-QGR-AMC fluorogenic substrate, 2 h | inhibition, % at 5 µM | 220,000 tested, 0.3% active | AID 800; in the data active = inhibition above about 40%;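 note: 0% = enzyme with no compound and 100% = blank without enzyme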
Thrombin inh = thrombin (human) inhibition. P00734. alpha-thrombin, Boc-VPR-AMC fluorogenic substrate cleavage. inhibition, % at 5 µM. 220,000 tested, 0.26% active. AID 1046;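 active = inhibition at or above 40%; inactive = inhibition below 40%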;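 note: 0% = enzyme with no compound and 100% = wells without enzyme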
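Material: human alpha-thrombin protein. Incubation: reaction at ambient temperature. Technique: fluorescence of released AMC, ex 355 nm, em 460 nm. Control set: no-compound enzyme wells and no-enzyme blanks. Also added: Boc-VPR-AMC substrate, 15 µM final. Buffer or medium: pH 7.5 Tris (50 mM) with NaCl 150 mM, Tween 20 0.05%.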
EP2 modulator = modulators of human EP2 prostaglandin E2 receptor | P43116 | EP2-expressing cells, cAMP HTRF FRET, PGE2 co-stimulation | induction, % at 25 µM | 260,000 tested, 0.83% active | AID 940;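 active = compounds whose cAMP rise, as percent of the full-agonist control response, exceeds 60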;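 note: rat C6 glioma line stably carrying human EP2 under a CMV promoter; the protocol text gives 20 µM as final concentration; 100% = response of wells given 1 µM PGE2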
Target sequence (P43116 whole entry, looked up): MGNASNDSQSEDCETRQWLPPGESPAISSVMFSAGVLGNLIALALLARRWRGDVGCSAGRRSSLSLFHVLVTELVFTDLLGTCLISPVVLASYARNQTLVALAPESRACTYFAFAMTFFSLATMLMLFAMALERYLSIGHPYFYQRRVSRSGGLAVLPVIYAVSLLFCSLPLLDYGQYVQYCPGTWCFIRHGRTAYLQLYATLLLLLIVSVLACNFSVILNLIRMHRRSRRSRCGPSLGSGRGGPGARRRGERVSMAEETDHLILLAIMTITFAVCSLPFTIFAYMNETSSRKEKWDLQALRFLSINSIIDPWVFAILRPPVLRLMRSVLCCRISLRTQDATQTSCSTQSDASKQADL
KLK5 inh = blocks human kallikrein 5 protease activity; inhibition, % at 5 µM; 210,000 tested, 0.59% active; recombinant hK5, fluorogenic AMC substrate cleavage; AID 873;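 active = inhibition of 40% or more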;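 note: 0% = enzyme controls without compound and 100% = no-enzyme blanks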
Target sequence (Q9Y337 67-293 limits assumed): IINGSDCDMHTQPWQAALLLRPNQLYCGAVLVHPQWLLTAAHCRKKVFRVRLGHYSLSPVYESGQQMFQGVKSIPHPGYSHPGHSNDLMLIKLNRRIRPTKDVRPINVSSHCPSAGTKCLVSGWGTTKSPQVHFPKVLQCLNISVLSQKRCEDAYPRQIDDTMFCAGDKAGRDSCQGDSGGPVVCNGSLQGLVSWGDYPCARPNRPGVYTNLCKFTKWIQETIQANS
EP2 antag = blocks the human prostaglandin E2 receptor EP2; P43116; C6 glioma cells expressing human EP2, cAMP TR-FRET; cells stimulated with saturating PGE2; inhibition, % at 25 µM; 260,000 tested, 0.52% active; AID 1422;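 active = percent inhibition above 40 after rounding to a whole number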;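 note: rat C6 glioma host cells with rolipram phosphodiesterase inhibitor present; the protocol text gives 20 µM as final concentration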
FXIa inh = blocks human coagulation factor XIa protease activity; P03951; purified FXIa, Boc-Glu-Ala-Arg-AMC fluorogenic substrate; 220,000 tested, 0.14% active; inhibition, % at 5 µM;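 active = inhibition of at least 40%; inactive = inhibition below 40%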;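 note: fluorescence of freed AMC excited at 355 nm; 0% = enzyme without compound and 100% = no enzyme blank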
Active calls of the source: *; · = no result shown; ! = not active in a repeat. Only some compounds are listed: those with a hit (about 2.1% of all), similar ones and a draw of the others.

SMILES	FXIIa inh	Thrombin inh	EP2 modulator	KLK5 inh	EP2 antag	FXIa inh
O=[N+]([O-])c1nn(-c2cccc(Cl)c2)n(O)c1=NCc1cccnc1	17	17	6	75*	9	12
Cc1cccc(C(=O)c2c(N)sc3c2CCCC3)c1	11	-3	53	-6	2	4
COc1ccc(S(=O)(=O)NC(C)C(=O)Nc2cccc(C(C)=O)c2)cc1 (stereo unspecified)	4	47*	0	-10	7	-14
CC(C)C(=O)NC(=S)Nc1ccc(S(=O)(=O)Nc2ccccc2)cc1	-1	23	-2	43*	6	3
Cc1nc2cc(NCc3nc4ccccc4n3Cc3ccccc3)ccc2n1C	21	1	-8	-13	·	19
CC1Cc2ccccc2N1C(=O)c1cc2nc(-c3ccco3)cc(C(F)(F)F)n2n1 (stereo unspecified)	·	·	72*	·	9	·
O=c1c(Cl)c(Cl)cnn1Cc1ccc(F)cc1	52*	22	-8	28	15	38
Cc1ccc2c(c1)NC(C(C)(C)C)CO2 (stereo unspecified)	10	-5	-19	-2	4	4
CC(C)(C)N1C(=O)Cc2c1nc(N)c1c(N)nc(N3CCCCC3CO)c(C#N)c21 (stereo unspecified)	16	-2	-29	-2	44*	4
Clc1ccc(/C=C/c2nc(Cl)c(-c3ccc(Cl)cc3)c(Cl)n2)cc1	2	-4	18	-2	43*!	-1
CC(C)OC(=O)C(C)Nc1n[nH]c(=S)[nH]c1=O (stereo unspecified)	12	-4	-46	2	105*	0
O=C(Cc1cccs1)N1CCC(n2nc(C3CC3)ccc2=O)CC1	·	·	-25	·	·	·
CC(C)Cn1cnc2c1c(=O)n(C)c(=O)n2C	5	-14	23	-2	8	-3
CS(=O)(=O)c1cnc2ncnn2c1C1CCCN(C(=O)c2csc3c2CCCC3)C1 (stereo unspecified)	·	·	-17	·	·	·
Cc1c(C(=O)N2CCC(C(N)=O)CC2)sc(N)c1C#N	9	104*	12	107*	13	8
COC(=O)c1ccc2nc(NC(=O)CSCC(=O)OCC(=O)c3ccccc3)sc2c1	9	-3	-7	-13	12	6
O=C(COC(=O)C1CC(=O)N(Cc2ccco2)C1)c1ccc(OC(=O)c2ccco2)cc1 (stereo unspecified)	41*	24	-3	31	1	25
O=c1oc(-c2ccc(-c3nc4ccccc4c(=O)o3)cc2)nc2ccccc12	·	·	-12	·	10	·
O=C(C1CCCO1)N1CCCC(c2ncncc2-c2ccncc2)C1 (stereo unspecified)	·	·	-26	·	·	·
CCN(CC)c1ccc(/C=N/Nc2nc3ccccc3[nH]2)c(O)c1	4	-5	-56	-254	61*	-3
CC[N+](C)(C)CCN(Cc1ccc(Cl)cc1)c1ccccn1	11	4	3	-13	9	0
CC1(C)N=C(N)N=C(N)N1c1cccc(CN)c1	11	0	22	-1	4	0
Clc1ccc2c(c1)N(CCCN1CCCC13CCCCC3)c1ccccc1S2	·	·	-5	·	53*	·
CCN(CC)S(=O)(=O)c1ccc(Cl)c(NC(=O)c2ccccc2C)c1	12	-3	63*	-3	9	14
Cc1ccc(C(=O)Nc2nc(C)c(C)s2)cc1	·	·	-57	·	9	·
SMILES	FXIIa inh	Thrombin inh	EP2 modulator	KLK5 inh	EP2 antag	FXIa inh
COCCNC(=O)c1ccccc1NS(=O)(=O)c1cccs1	·	·	-6	·	6	·
CC(C)(C)OC(=O)N1CC=C2C(C#N)=C(N)C(C#N)(C#N)C(c3ccc4c(c3)OCO4)C2C1 (stereo unspecified)	·	·	15	·	40*	·
COc1ccc(N2CCN(C(c3cc(OC)ccc3OC)c3nnnn3C(C)(C)C)CC2)cc1 (stereo unspecified)	·	·	23	·	8	·
C=CCc1cc(CN2CCC(C(=O)c3cccnc3)CC2)cc(OC)c1OC	·	·	72*	·	8	·
CCN(CC)CCCNC(=O)Cn1cnc2ccc(S(=O)(=O)N3CCC(C)CC3)cc2c1=O	32	17	-16	45*	9	34
O=C(NCc1ccco1)c1ccc2c(c1)CCO2	52*	32	4	53*	5	10
Cc1cccc(CCNC(=O)C2CCC(=O)N2Cc2ccc(F)cc2)c1 (stereo unspecified)	11	-2	-15	-3	4	-1
COc1cc(/C=C/[N+](=O)[O-])ccc1OCc1cccc(C(=O)O)c1	17	26	-36	43*	10	21
C=C(C)Cn1c(SCc2ccc(Cl)cc2)nc2c1c(=O)n(C)c(=O)n2C	·	·	80*	·	6	·
CN(C)c1ncc(S(=O)(=O)c2ccccc2)c(-c2ccc(Cl)cc2Cl)n1	-6	-3	65*	0	·	-8
O=C(CSc1nc(-c2ccc(F)cc2)cc(C(F)(F)F)n1)N1CCCCCC1	·	·	21	·	5	·
Cc1ccc(C(=O)N(CCc2ccc(Cl)cc2)CC(=O)NC2CCCC2)s1	·	·	-2	·	13	·
Cc1ncccc1-c1cc2cccnc2n1CCC(=O)N1CC(C)OC(C)C1 (stereo unspecified)	·	·	-11	·	1	·
O=C(C1CCN(c2ccc(N3CCOCC3)nn2)CC1)N1CCN(c2ccc(F)cc2)CC1	-10	0	·	106*	7	-6
Nc1nc(Nc2ccc(Cl)cc2)nc(NCc2ccco2)c1[N+](=O)[O-]	7	-1	65*	3	1	2
C/C(=N\OC(=O)NC(C)C)c1sc(-c2ccc(Cl)cc2)nc1C	13	19	3	58*	14	8
O=C(NNC(=O)C(c1ccccc1)c1ccccc1)c1cccs1	25	104*	13	56*	7	19
Cc1cc(OCC(C)C)ccc1/C(O)=C1/C(=O)C(=O)N(Cc2cccnc2)C1c1ccncc1 (stereo unspecified)	18	2	60	-4	29	7
CSc1ccccc1C(=O)C1CCCN(S(=O)(=O)N(C)C)C1 (stereo unspecified)	102*	13	-7	39	5	33
CCCC(c1nnnn1C(C)(C)CC)N(Cc1ccco1)Cc1cc2cc(C)c(C)cc2[nH]c1=O (stereo unspecified)	·	·	66*	·	31	·
C=C(C)Cn1c(SCC(=O)O)nnc1-c1cc(OC)c(OC)c(OC)c1	·	·	-4	·	14	·
CCC1Oc2ccc(C)cc2N(CC(=O)N(Cc2ccccc2)Cc2ccccn2)C1=O (stereo unspecified)	·	·	57	·	12	·
O=C(NCC(c1ccc(F)cc1)N1CCOCC1)c1ccc(C(=O)c2ccccc2)cc1 (stereo unspecified)	12	2	-18	2	6	3
Cc1ccc(NC(=O)Nc2ccccc2C(=O)NCc2ccccc2)cc1	10	1	3	-2	18	2
CC(C)c1nc(-c2cc3ccccc3[nH]c2=O)no1	·	·	-32	·	10	·
COc1ccc(OC)c(S(=O)(=O)N2CCCC(C)C2)c1 (stereo unspecified)	33	-4	6	-4	14	49*

Screening data: PubChem, several laboratories
